Calls of active or inactive are those of the source. No cut-off for these calls is given here.
How the values were obtained:
Human alphaherpesvirus 3 [1] = assay: Antiviral activity against Varicella-zoster virus OKA; assay type: functional; details: strain Oka vaccine
In short: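 Confluent cell monolayers were infected with 10 or 100 PFU of VZV in the presence of serial compound dilutions. Plaque formation was recorded once untreated infected controls reached completion. EC50 was the concentration that reduced plaque formation by 50%.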

Sindbis virus = assay: Antiviral activity against Sindbis virus; assay type: functional, organism-based
In short: (§1)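 Confluent HEL, Vero, HeLa or MDCK cell cultures were inoculated with 100 CCID50 of virus alongside varying compound concentrations. Cytopathicity was scored when it reached completion in untreated virus controls. EC50 is the concentration that reduces virus-induced cytopathogenicity by 50%.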

Human respirovirus 3 = assay: Antiviral activity against Parainfluenza virus 3; assay type: functional, organism-based; in short: as §1
Human betaherpesvirus 5 [2] = assay: Antiviral actiivty against Human herpesvirus 5 Davis infected in HEL assessed as reduction of virus-induced plaque formation; assay type: functional, organism-based; details: Human betaherpesvirus 5, Davis
In short: (§2)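 HCMV strains AD-169 and Davis were tested on confluent human embryonic lung fibroblast monolayers infected with 100 PFU in the presence of serial compound concentrations. Plaques were counted once formation was complete in untreated infected controls. EC50 is the concentration that cuts plaque formation by 50%.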

Human betaherpesvirus 5 [3] = assay: Antiviral actiivty against Human herpesvirus 5 AD169 infected in HEL assessed as reduction of virus-induced plaque formation; assay type: functional, organism-based; details: Human betaherpesvirus 5, AD169; in short: as §2
[4] = test system: Vesicular stomatitis virus; assay: Antiviral activity against Vesicular stomatitis virus; assay type: functional, organism-based
Human alphaherpesvirus 2 [5] = assay: Antiviral activity against Herpes simplex virus type 2 G; assay type: functional, organism-based; details: strain G; in short: as §1
[6] = test system: Human immunodeficiency virus 1; assay: Antiviral activity against HIV1 3B infected in human CEM cells assessed as inhibition of virus-induced giant cell formation after 4 to 5 days; assay type: functional, organism-based; details: CCRF-CEM
In short: (§3)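 CEM cells at about 3 × 10^5 cells/mL were infected with 100 CCID50 of HIV per mL, with compound dilutions present. They were incubated 4–5 days at 37 °C in humidified CO2, and syncytia were scored microscopically. EC50 is the concentration that inhibits giant cell formation by 50%.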

Feline coronavirus = assay: Antiviral activity against Feline coronavirus; assay type: functional, organism-based
[7] = Cytotoxicity against HEL assessed as minimum cytotoxic concentration required to cause microscopically detectable alteration in cell morphology; assay type: cell-based; details: human, HEL cells
Influenza B virus = assay: Antiviral activity against Influenza B virus; assay type: functional, organism-based
In short: (§4)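 The assay was a cell-based cytopathicity inhibition test on confluent monolayers with serial compound dilutions. EC50 was the concentration that reduced virus-induced cytopathicity by 50%.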

[8] = test system: Respiratory syncytial virus; assay: Antiviral activity against Respiratory syncytial virus Long; assay type: functional, organism-based; in short: as §1
Influenza A virus [9] = assay: Antiviral activity against Influenza virus A virus H1N1; assay type: functional, organism-based; in short: as §4
Punta Toro virus = assay: Antiviral activity against Punta Toro virus; assay type: functional, organism-based; in short: as §1
Human alphaherpesvirus 1 [10] = assay: Antiviral activity against thymidine kinase deficient acyclovir-resistant Herpes simplex virus type 1 KOS; assay type: functional, organism-based
[11] = test system: Mammalian orthoreovirus 1; assay: Antiviral activity against Reovirus-1; assay type: functional, organism-based; in short: as §1
Human alphaherpesvirus 3 [12] = assay: Antiviral activity against Varicella-zoster virus YS; assay type: functional, organism-based
In short: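 VZV was assayed by plaque formation. Confluent cell cultures received 10 or 100 PFU with varying compound concentrations, and plaques were recorded once complete in untreated infected controls. EC50 is the concentration that reduces plaque formation by 50%.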

Vaccinia virus = assay: Antiviral activity against Vaccinia virus Lederle; assay type: functional, organism-based; details: Orthopoxvirus vaccinia
Influenza A virus [13] = assay: Antiviral activity against Influenza virus A virus H3N2; assay type: functional, organism-based; in short: as §4
Human alphaherpesvirus 1 [14] = assay: Antiviral activity against Herpes simplex virus type 1 KOS; assay type: functional, organism-based; in short: as §1
[15] = test system: Human immunodeficiency virus 2; assay: Antiviral activity against HIV2 ROD infected in human CEM cells assessed as inhibition of virus-induced giant cell formation after 4 to 5 days; assay type: functional, organism-based; details: ISOLATE ROD, CCRF-CEM; in short: as §3
Coxsackievirus B4 = assay: Antiviral activity against Coxsackie B4 virus; assay type: functional, organism-based; in short: as §1
HEL = assay: Cytotoxicity against HEL; assay type: cell-based; details: human
Human alphaherpesvirus 2 [16] = assay: Antiviral activity against Herpes simplex virus type 2 Lyons; assay type: functional, organism-based; in short: as §1

SMILES	Activity (Human alphaherpesvirus 3 [1])	Activity (Sindbis virus)	Activity (Human respirovirus 3)	EC50 (Human betaherpesvirus 5 [2]) [µM]	EC50 (Human betaherpesvirus 5 [3]) [µM]	Activity [4]	Activity (Human alphaherpesvirus 2 [5])	Activity [6]	Activity (Feline coronavirus)	MCC [7] [µM]	Activity (Influenza B virus)	Activity [8]	Activity (Influenza A virus [9])	Activity (Punta Toro virus)	Activity (Human alphaherpesvirus 1 [10])	Activity [11]	Activity (Human alphaherpesvirus 3 [12])	Activity (Vaccinia virus)	Activity (Influenza A virus [13])	Activity (Human alphaherpesvirus 1 [14])	also measured
Cc1cn(CCCCCOc2ccc(Br)cc2)c(=O)[nH]c1=O	inactive	inactive	inactive	9	8.9	inactive	inactive	inactive	inactive	100	inactive	inactive	inactive	inactive	inactive	inactive	inactive	inactive	inactive	inactive	Activity [15]: inactive; Activity (Coxsackievirus B4): inactive; CC50 (HEL): > 100 µM; Activity (Human alphaherpesvirus 2 [16]): inactive
O=c1[nH]c(=O)n(CCCCCOc2ccc(Br)cc2)cc1Br	inactive	inactive	inactive	67	36	inactive	inactive	inactive	inactive	> 100	inactive	inactive	inactive	inactive	inactive	inactive	inactive	inactive	inactive	inactive	Activity [15]: inactive; Activity (Coxsackievirus B4): inactive; CC50 (HEL): > 100 µM; Activity (Human alphaherpesvirus 2 [16]): inactive
CCCOC(=O)c1ccc(OCCCCCn2ccc(=O)[nH]c2=O)cc1	inactive	inactive	inactive	45	45	inactive	inactive	inactive	inactive	≥ 100	inactive	inactive	inactive	inactive	inactive	inactive	inactive	inactive	inactive	inactive	Activity [15]: inactive; Activity (Coxsackievirus B4): inactive; CC50 (HEL): > 100 µM; Activity (Human alphaherpesvirus 2 [16]): inactive
O=c1ccn(CCCCCOc2ccccc2)c(=O)[nH]1	inactive	inactive	inactive	> 100	> 100	inactive	inactive	inactive	inactive	> 100	inactive	inactive	inactive	inactive	inactive	inactive	inactive	inactive	inactive	inactive	Activity [15]: inactive; Activity (Coxsackievirus B4): inactive; CC50 (HEL): > 100 µM; Activity (Human alphaherpesvirus 2 [16]): inactive
Cc1ccccc1OCCCCCn1ccc(=O)[nH]c1=O	inactive	inactive	inactive	> 100	> 100	inactive	inactive	inactive	inactive	> 100	inactive	inactive	inactive	inactive	inactive	inactive	inactive	inactive	inactive	inactive	Activity [15]: inactive; Activity (Coxsackievirus B4): inactive; CC50 (HEL): > 100 µM; Activity (Human alphaherpesvirus 2 [16]): inactive
CC(C)c1ccc(OCCCCCn2ccc(=O)[nH]c2=O)cc1	inactive	inactive	inactive	15	25	inactive	inactive	inactive	inactive	100	inactive	inactive	inactive	inactive	inactive	inactive	inactive	inactive	inactive	inactive	Activity [15]: inactive; Activity (Coxsackievirus B4): inactive; CC50 (HEL): > 100 µM; Activity (Human alphaherpesvirus 2 [16]): inactive
Nc1nc(O)c2ncn(COC(CO)CO)c2n1 [GANCICLOVIR]				8.3						394											CC50 (HEL): 200 µM
Nc1ccn(C[C@@H](CO)OCP(=O)(O)O)c(=O)n1 [CIDOFOVIR]				1.1	1.3					317											CC50 (HEL): 161 µM
O=c1ccn(CCCCCOc2ccc(Cl)cc2)c(=O)[nH]1	inactive	inactive	inactive	> 100	> 100	inactive	inactive	inactive	inactive	> 100	inactive	inactive	inactive	inactive	inactive	inactive	inactive	inactive	inactive	inactive	Activity [15]: inactive; Activity (Coxsackievirus B4): inactive; Activity (Human alphaherpesvirus 2 [16]): inactive
O=c1ccn(CCCCCOc2ccc([N+](=O)[O-])cc2)c(=O)[nH]1	inactive	inactive	inactive	> 4	> 4	inactive	inactive	inactive	inactive	20	inactive	inactive	inactive	inactive	inactive	inactive	inactive	inactive	inactive	inactive	Activity [15]: inactive; Activity (Coxsackievirus B4): inactive; Activity (Human alphaherpesvirus 2 [16]): inactive
